Assay results as given in ChEMBL document CHEMBL3396946, “Design, synthesis and pharmacological evaluation of N-[4-(4-(alkyl/aryl/heteroaryl)-piperazin-1-yl)-phenyl]-carbamic acid ethyl ester derivatives as novel anticonvulsant agents” (Bioorg Med Chem Lett, 2015).
Activity calls are given as the source filed them. No cut-off for these calls is given here.

How the values were obtained:
Mus musculus [1] = assay: Anticonvulsant activity in intraperitoneally dosed Swiss albino mouse assessed as reduction in electrical stimulus-induced seizures after 0.5 hrs by maximal electroshock seizure test; type: functional
Method in brief: (§1)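 Adult male Swiss albino mice; test agents given i.p. at 30, 100 and 300 mg/kg, with animals examined 0.5 h and 4.0 h after injection. Value is the minimal dose protecting half or more of the mice; a dash means no activity at 300 mg/kg.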

Mus musculus [2] = assay: Anticonvulsant activity in intraperitoneally dosed Swiss albino mouse assessed as reduction in electrical stimulus-induced seizures after 4 hrs by maximal electroshock seizure test; type: functional; method in brief: as §1
Mus musculus [3] = assay: Anticonvulsant activity in Swiss albino mouse assessed as reduction in clonic seizures at 300 mg/kg, ip after 0.5 hrs by subcutaneous pentylenetetrazole seizure test; type: functional, organism-based; design: dose 300 mg/kg; method in brief: as §1
Mus musculus [4] = assay: Anticonvulsant activity in Swiss albino mouse assessed as reduction in clonic seizures at 300 mg/kg, ip after 4 hrs by subcutaneous pentylenetetrazole seizure test; type: functional, organism-based; design: dose 300 mg/kg; method in brief: as §1
Mus musculus [5] = assay: Neurological toxicity in Swiss albino mouse assessed as motor impairment at 300 mg/kg, ip after 0.5 hrs by rotarod test; type: organism-based; design: dose 300 mg/kg, route intraperitoneal; details: in vivo
Method in brief: (§2)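 Adult male Swiss albino mice dosed i.p. at 30, 100 and 300 mg/kg, examined at 0.5 h and 4.0 h. Neurotoxicity is scored as failure to hold onto the rotating rod, with three successive trials. Value is the minimal dose active in half or more of the mice.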

Mus musculus [6] = assay: Neurological toxicity in Swiss albino mouse assessed as motor impairment at 300 mg/kg, ip after 4 hrs by rotarod test; type: organism-based; design: dose 300 mg/kg, route intraperitoneal; details: in vivo; method in brief: as §2
Mus musculus [7] = assay: Anticonvulsant activity in intraperitoneally dosed Swiss albino mouse assessed as reduction in clonic seizures after 0.5 hrs by subcutaneous pentylenetetrazole seizure test; type: functional; method in brief: as §1
Mus musculus [8] = assay: Anticonvulsant activity in intraperitoneally dosed Swiss albino mouse assessed as reduction in clonic seizures after 4 hrs by subcutaneous pentylenetetrazole seizure test; type: functional; method in brief: as §1
Mus musculus [9] = assay: (§3) Anticonvulsant activity in Swiss albino mouse model of pentylenetetrazole-induced kindling related chronic epilepsy assessed as reduction in seizure severity score by at 5 mg/kg, ip administered daily for 5 weeks followed by injection of 30 mg/kg, ip PTZ on every alternate day till full kindling development; type: functional, organism-based
Method in brief: (§4)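 Adult male Swiss albino mice are randomised into seven groups (n = 8; n = 9 for PTZ-only). Treatment is i.p. for 35 days. PTZ is given at 30 mg/kg i.p. on alternate days for 5 weeks. Control mice receive saline; phenobarbital 30 mg/kg i.p. is the reference. Seizure score is rated visually each week. Data are mean ± SEM, ANOVA with Tukey's test.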

Mus musculus [10] = assay: as §3, with “at 10 to 30” for “at 5”; type: functional, organism-based; method in brief: as §4
Mus musculus [11] = assay: (§5) Reduction in MDA level in brain of Swiss albino mouse model of pentylenetetrazole-induced kindling related chronic epilepsy at 5 to 30 mg/kg, ip administered daily for 5 weeks followed by injection of 30 mg/kg, ip PTZ on every alternate day till full kindling development by spectrophotometry; type: functional, organism-based
Method in brief: (§6)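 PTZ-kindled mice (30 mg/kg i.p. on alternate days for 5 weeks) receive i.p. treatment (5, 10, 20, 30 mg/kg) for 35 days. At the end, mice are killed under ether and brains stored at -20 °C for up to 10 h. Readouts are GSH (µg/g wet tissue), MDA (nmol/µg protein), GSH-Px (U/g protein) and NO (µmol/g protein). n = 8 per group (PTZ group n = 6); mean ± SEM, ANOVA with Tukey's test.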

Mus musculus [12] = assay: as §5, with “Increase” for “Reduction”, “GSH” for “MDA”, “Ellman's reagent based assay” for “spectrophotometry”; type: functional, organism-based; method in brief: as §6
Mus musculus [13] = assay: Increase in GSH-Px level in brain of Swiss albino mouse model of pentylenetetrazole-induced kindling related chronic epilepsy at 5 to 30 mg/kg, ip administered daily for 5 weeks followed by injection of 30 mg/kg, ip PTZ on every alternate day till full kindling development; type: functional, organism-based; method in brief: as §6
Mus musculus [14] = assay: as §5, with “in nitric oxide” for “in MDA”, “at 10” for “at 5”, “by Griess reagent based assay” for “by spectrophotometry”; type: functional, organism-based; method in brief: as §6
Mus musculus [15] = assay: as §5, with “nitric oxide” for “MDA”, “5” for “5 to 30”, “Griess reagent based assay” for “spectrophotometry”; type: functional, organism-based; method in brief: as §6
[16] = Neurological toxicity in intraperitoneally dosed Swiss albino mouse assessed as motor impairment after 0.5 hrs by rotarod test; type: organism-based; details: in vivo, ip, read-out: MTD50
[17] = Neurological toxicity in intraperitoneally dosed Swiss albino mouse assessed as motor impairment after 4 hrs by rotarod test; type: organism-based; details: in vivo, ip, read-out: MTD50
Mus musculus [18] = assay: as §3, with “reduction in incidence and seizure severity” for “reduction in seizure severity”, “by at 30 mg/kg, ip” for “by at 5 mg/kg, ip”; type: functional, organism-based
Method in brief: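 Adult Swiss albino male mice, randomised to seven groups (n = 8; PTZ group n = 9). Test drug given i.p. over 35 days, with PTZ 30 mg/kg i.p. on alternate days for 5 weeks. Seizures scored visually each week. Mean score ± SEM compared by ANOVA with Tukey's test.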

Mus musculus [19] = assay: Anticonvulsant activity in Swiss albino mouse assessed as reduction in electrical stimulus-induced seizures at 300 mg/kg, ip after 4 hrs by maximal electroshock seizure test; type: functional, organism-based; design: dose 300 mg/kg; method in brief: as §1
Mus musculus [20] = assay: Toxicity in Swiss albino mouse assessed as induction of sedation at 100 mg/kg, ip after 0.5 hrs during maximal electroshock seizure test; type: organism-based; design: dose 100 mg/kg, route intraperitoneal; details: in vivo
Mus musculus [21] = assay: Toxicity in Swiss albino mouse assessed as induction of sedation at 300 mg/kg, ip after 0.5 hrs during subcutaneous pentylenetetrazole seizure test; type: organism-based; design: dose 300 mg/kg
Mus musculus [22] = assay: Anticonvulsant activity in Swiss albino mouse assessed as reduction in electrical stimulus-induced seizures at 300 mg/kg, ip after 0.5 hrs by maximal electroshock seizure test; type: functional, organism-based; design: dose 300 mg/kg; method in brief: as §1
Mus musculus [23] = assay: Toxicity in Swiss albino mouse assessed as induction of myoclonic jerks at 300 mg/kg, ip after 0.5 hrs during subcutaneous pentylenetetrazole seizure test; type: organism-based; design: dose 300 mg/kg
Mus musculus [24] = assay: Toxicity in Swiss albino mouse assessed as induction of myoclonic jerks at 100 mg/kg, ip after 0.5 hrs during subcutaneous pentylenetetrazole seizure test; type: organism-based; design: dose 100 mg/kg
Mus musculus [25] = assay: Toxicity in Swiss albino mouse assessed as induction of death following tonic extension at 300 mg/kg, ip after 4 hrs during maximal electroshock seizure test; type: organism-based; design: dose 300 mg/kg, route intraperitoneal; details: in vivo
Mus musculus [26] = assay: Toxicity in Swiss albino mouse assessed as induction of death following tonic extension at 300 mg/kg, ip after 0.5 hrs during maximal electroshock seizure test; type: organism-based; design: dose 300 mg/kg, route intraperitoneal; details: in vivo
Mus musculus [27] = assay: Toxicity in Swiss albino mouse assessed as induction of myoclonic jerks at 100 mg/kg, ip after 4 hrs during subcutaneous pentylenetetrazole seizure test; type: organism-based; design: dose 100 mg/kg

SMILES | MED50 (Mus musculus [1]) [mg/kg] | MED50 (Mus musculus [2]) [mg/kg] | Activity (Mus musculus [3]) | Activity (Mus musculus [4]) | Activity (Mus musculus [5]) | Activity (Mus musculus [6]) | MED50 (Mus musculus [7]) [mg/kg] | MED50 (Mus musculus [8]) [mg/kg] | Activity (Mus musculus [19]) | Activity (Mus musculus [22]) | also measured
CCOC(=O)Nc1ccc(N2CCN(Cc3ccccc3)CC2)cc1 | 100 | 100 | inactive | inactive | Non-toxic | Non-toxic |  |  |  |  | 
CCOC(=O)Nc1ccc(N2CCN(c3ccc(C(C)=O)cc3)CC2)cc1 | 30 | 100 |  |  | Non-toxic | Non-toxic | 100 | 100 |  |  | Activity (Mus musculus [9]): Active; Activity (Mus musculus [10]): Active; Activity (Mus musculus [11]): Active; Activity (Mus musculus [12]): Active; Activity (Mus musculus [13]): Active; Activity (Mus musculus [14]): Active; Activity (Mus musculus [15]): inactive
CCOC(=O)Nc1ccc(N2CCN(c3ccccn3)CC2)cc1 | 100 | 100 | inactive | inactive |  |  |  |  |  |  | TD50 at 0.5 h [16]: 100 mg/kg; TD50 at 4 h [17]: 100 mg/kg
CCC1(c2ccccc2)C(=O)NC(=O)NC1=O |  |  |  |  |  |  |  |  |  |  | Activity (Mus musculus [18]): Active
CCOC(=O)Nc1ccc(N2CCN(c3ccc(C(F)(F)F)cc3)CC2)cc1 | 100 |  |  | inactive |  |  | 300 |  | inactive |  | Activity (Mus musculus [20]): Toxic; Activity (Mus musculus [21]): Toxic
CCOC(=O)Nc1ccc(N2CCN(Cc3ccc4c(c3)OCO4)CC2)cc1 |  |  |  | inactive | Non-toxic | Non-toxic | 300 |  | inactive | inactive | Activity (Mus musculus [23]): Toxic
CCCC(CCC)C(=O)O [VALPROIC ACID] |  |  | inactive |  | Non-toxic | Non-toxic |  | 300 | inactive | inactive | 
CCOC(=O)Nc1ccc(N2CCN(c3ccccc3)CC2)cc1 | 30 | 300 |  |  | Non-toxic | Non-toxic | 300 | 300 |  |  | 
CCOC(=O)Nc1ccc(N2CCN(CC)CC2)cc1 |  |  | inactive | inactive | Non-toxic | Non-toxic |  |  | inactive | inactive | 
CCOC(=O)Nc1ccc(N2CCN(c3ccc(Cl)cc3)CC2)cc1 | 100 | 300 |  |  |  |  | 100 | 100 |  |  | Activity (Mus musculus [20]): Toxic
NC(=O)N1c2ccccc2C=Cc2ccccc21 [CARBAMAZEPINE] | 30 | 100 |  |  |  |  | 100 | 300 |  |  | TD50 at 0.5 h [16]: 100 mg/kg; TD50 at 4 h [17]: 300 mg/kg
CCOC(=O)Nc1ccc(N2CCN(C)CC2)cc1 |  |  | inactive | inactive | Non-toxic | Non-toxic |  |  | inactive | inactive | 
CCOC(=O)Nc1ccc(N2CCN(c3ccc(C)cc3)CC2)cc1 | 30 | 100 |  | inactive |  |  | 100 |  |  |  | TD50 at 0.5 h [16]: 100 mg/kg; TD50 at 4 h [17]: 100 mg/kg; Activity (Mus musculus [24]): Toxic
CCOC(=O)Nc1ccc(N2CCN(C(=O)c3ccccc3)CC2)cc1 |  | 100 | inactive |  |  |  |  | 300 |  | inactive | TD50 at 0.5 h [16]: 300 mg/kg; TD50 at 4 h [17]: 300 mg/kg
CCOC(=O)Nc1ccc(N2CCN(c3ccc(OC)cc3)CC2)cc1 | 100 |  | inactive |  | Non-toxic | Non-toxic |  | 100 | inactive |  | 
O=C1NC(=O)C(c2ccccc2)(c2ccccc2)N1 [PHENYTOIN] | 30 | 30 | inactive | inactive |  |  |  |  |  |  | 
CCOC(=O)Nc1ccc(N2CCN(C(=O)c3ccco3)CC2)cc1 |  | 100 | inactive | inactive | Non-toxic | Non-toxic |  |  |  | inactive | 
CCC1(C)CC(=O)NC1=O (stereo not drawn) [ETHOSUXIMIDE] |  |  |  |  | Non-toxic | Non-toxic | 100 | 300 | inactive | inactive | 
CCOC(=O)Nc1ccc(N2CCN(c3ccncc3)CC2)cc1 | 100 | 300 | inactive | inactive |  |  |  |  |  |  | TD50 at 0.5 h [16]: 300 mg/kg; TD50 at 4 h [17]: 100 mg/kg; Activity (Mus musculus [25]): Toxic
CCOC(=O)Nc1ccc(N2CCN(c3ncccn3)CC2)cc1 | 100 | 300 | inactive | inactive | Non-toxic | Non-toxic |  |  |  |  | Activity (Mus musculus [26]): Toxic
CCOC(=O)Nc1ccc(N2CCN(C(c3ccc(F)cc3)c3ccc(F)cc3)CC2)cc1 |  | 300 | inactive |  | Non-toxic | Non-toxic |  | 100 |  | inactive | Activity (Mus musculus [27]): Toxic
CCOC(=O)Nc1ccc(N2CCN(c3ccc(F)cc3)CC2)cc1 |  | 300 | inactive | inactive | Non-toxic | Non-toxic |  |  | inactive | inactive | 
CCOC(=O)Nc1ccc(N2CCN(C(c3ccccc3)c3ccccc3)CC2)cc1 |  | 300 | inactive |  | Non-toxic | Non-toxic |  | 300 |  | inactive | 
